Source: ChEMBL document CHEMBL1126152, “Fluoronaphthyridines as antibacterial agents. 4. Synthesis and structure-activity relationships of 5-substituted-6-fluoro-7-(cycloalkylamino)-1,4-dihydro-4-oxo-1,8- naphthyridine-3-carboxylic acids” (J Med Chem, 1992)
In brackets after ≈: the same amount, converted by molar mass. Several values for one entry are separate records, joined by “and”; a condition that tells them apart may be missing. Equal entries are not always repeated.

Tests used:
Morganella morganii = test: In vitro for antibacterial activity against Morganella morganii; assay type: functional
Procedure, shortened: (§1)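 MIC by serial 2-fold broth dilution in nutrient broth with an inoculum of 10^6 CFU/mL. Compound range was 0.0005–250 μg/mL. Plates were incubated 18 h at 37 °C. MIC was taken as the lowest concentration preventing visible growth.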

Pseudomonas aeruginosa [1] = test: In vitro for antibacterial activity against Pseudomonas aeruginosa; assay type: functional; procedure, shortened: as §1
Streptococcus pneumoniae [2] = test: Antibacterial activity against Streptococcus pneumoniae; assay type: functional
[3] = (§2) Solubility was measured at PH - 7.2 buffer; assay type: physicochemical
Procedure, shortened: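 Excess solid was shaken overnight at 22 °C in pH 7.2 buffer for injection, then filtered. The diluted filtrate was assayed by HPLC with UV detection.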

Enterococcus faecalis = test: In vitro for antibacterial activity against Enterococcus faecalis; assay type: functional; procedure, shortened: as §1
Enterobacter cloacae = test: In vitro for antibacterial activity against Enterobacter cloacae; assay type: functional
Serratia marcescens = test: In vitro for antibacterial activity against Serratia marcescens; assay type: functional; procedure, shortened: as §1
Proteus mirabilis = test: In vitro for antibacterial activity against Proteus mirabilis; assay type: functional; procedure, shortened: as §1
Staphylococcus aureus [4] = test: Antibacterial activity against Staphylococcus aureus; assay type: functional
Klebsiella pneumoniae = test: In vitro for antibacterial activity against Klebsiella pneumoniae; assay type: functional; procedure, shortened: as §1
Escherichia coli [5] = test: In vitro for antibacterial activity against Escherichia coli; assay type: functional; procedure, shortened: as §1
Mus musculus = organism: Mus musculus; settings: in vivo
[6] = % dose recovered in mouse urine; settings: % recovery
Pseudomonas aeruginosa [7] = test: animal or person; assay type: functional; settings: in Mus musculus, po, read-out: PD50
Streptococcus pneumoniae [8] = test: animal or person; assay type: functional; settings: in Mus musculus, po, read-out: PD50
Bacteroides fragilis = test: In vitro for antibacterial activity against […].; assay type: functional; procedure, shortened: as §1
Escherichia coli [9] = test: Compound was tested for […] against Escherichia coli A 15119 after oral administration of drug in mice; assay type: functional; settings: read-out: PD50
Procedure, shortened: (§3)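 Mouse protection test against systemic infection. Compound was dissolved in sterile water and given orally to female OF1-strain Swiss mice weighing 18–25 g, with five mice per group.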

Staphylococcus = test: Compound was tested for […] against Staphylococcus aureus A 15090 after oral administration of drug in mice; assay type: functional; settings: read-out: PD50; procedure, shortened: as §3
in vivo [10] = settings: mouse, plasma
Staphylococcus aureus [11] = test: animal or person; assay type: functional; settings: in Mus musculus, po, read-out: PD50
in vivo [12] = settings: mouse, plasma, T1/2
[13] = Partition coefficient (logD); settings: octanol/water
[14] = as §2
[15] = Max plasma concentration was measured by 40 mg/kg dose of peroral administration.; assay type: ADME, organism-based; set-up: dose 40 mg/kg, route oral; settings: po
Procedure, shortened: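 Mice were dosed orally at 40 mg/kg, and compound levels were measured in blood. Values came from duplicate or triplicate experiments and are stated as accurate to ±50%.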

[16] = Lethal dose was determined in OF1-strain female Swiss mice after intra venous administration of the drug; settings: mouse, in vivo, iv
[17] = Lethal dose was determined in OF1-strain female Swiss mice after oral administration of the drug; settings: mouse, in vivo
Pseudomonas aeruginosa [18] = test: Compound was tested for […] against Pseudomonas aeruginosa A 9843 after oral administration of drug in mice,; assay type: functional; settings: read-out: PD50; procedure, shortened: as §3

| SMILES | MIC (Morganella morganii) [µg/mL] | MIC (Pseudomonas aeruginosa [1]) [µg/mL] | MIC (Streptococcus pneumoniae [2]) [µg/mL] | MIC (Enterococcus faecalis) [µg/mL] | MIC (Enterobacter cloacae) [µg/mL] | MIC (Serratia marcescens) [µg/mL] | MIC (Proteus mirabilis) [µg/mL] | MIC (Staphylococcus aureus [4]) [µg/mL] | MIC (Klebsiella pneumoniae) [µg/mL] | MIC (Escherichia coli [5]) [µg/mL] | T1/2 (Mus musculus) | dose excreted [6] [%] | ED50 (Pseudomonas aeruginosa [7]) [mg/kg] | ED50 (Streptococcus pneumoniae [8]) [mg/kg] | MIC (Bacteroides fragilis) [µg/mL] | ED50 (Escherichia coli [9]) [mg/kg] | ED50 (Staphylococcus) [mg/kg] | Cmax (in vivo [10]) [ng/mL] | logD [13] | solubility [14] [µg/mL] | further results |
| --- | --- | --- | --- | --- | --- | --- | --- | --- | --- | --- | --- | --- | --- | --- | --- | --- | --- | --- | --- | --- | --- |
| CCn1cc(C(=O)O)c(=O)c2c(C)c(F)c(N3CC[C@H](N)C3)nc21 | 0.03 (≈ 0.0897 µM) | 1 (≈ 2.99 µM) | 0.5 (≈ 1.5 µM) | 2 (≈ 5.98 µM) | 0.008 (≈ 0.0239 µM) | 0.13 (≈ 0.389 µM) | 0.13 (≈ 0.389 µM) | 0.016 (≈ 0.0479 µM) | 0.016 (≈ 0.0479 µM) | 0.002 (≈ 0.00598 µM) | – | – | – | – | – | – | – | – | – | – | solubility [3]: 30 µg/mL (≈ 89.7 µM) |
| Cc1c(F)c(N2CCNCC2)nc2c1c(=O)c(C(=O)O)cn2C1CC1 | 0.06 (≈ 0.173 µM) | 0.5 (≈ 1.44 µM) | 1 (≈ 2.89 µM) | 1 (≈ 2.89 µM) | 0.03 (≈ 0.0866 µM) | 0.13 (≈ 0.375 µM) | 0.13 (≈ 0.375 µM) | 0.03 (≈ 0.0866 µM) | 0.02 (≈ 0.0577 µM) | 0.008 (≈ 0.0231 µM) | 2.73 h and 1.23 h | 12 | 5.6 | > 50 | 32 (≈ 92.4 µM) | 1.2 | 9.6 | – | – | – | – |
| Cc1c(F)c(N2CC3CC2CN3)nc2c1c(=O)c(C(=O)O)cn2-c1ccc(F)cc1F (stereo not drawn) | 0.13 (≈ 0.302 µM) | 0.5 (≈ 1.16 µM) | 0.06 (≈ 0.139 µM) | 0.13 (≈ 0.302 µM) | 0.03 (≈ 0.0697 µM) | 0.13 (≈ 0.302 µM) | 0.06 (≈ 0.139 µM) | 0.008 (≈ 0.0186 µM) | 0.06 (≈ 0.139 µM) | 0.008 (≈ 0.0186 µM) | 2.08 h | 11 | 1.6 | – | 4 (≈ 9.29 µM) | – | – | 20000 | 0.59 | 50 (≈ 116 µM) | ED50 (Staphylococcus aureus [11]): 0.7 mg/kg; half-life (in vivo [12]): 2.38 h |
| Cc1c(F)c(N2CC[C@H](N)C2)nc2c1c(=O)c(C(=O)O)cn2C(C)(C)C | 0.06 (≈ 0.166 µM) | 1 (≈ 2.76 µM) | 0.25 (≈ 0.69 µM) | 0.13 (≈ 0.359 µM) | 0.03 (≈ 0.0828 µM) | 0.13 (≈ 0.359 µM) | 0.06 (≈ 0.166 µM) | 0.004 (≈ 0.011 µM) | 0.03 (≈ 0.0828 µM) | 0.004 (≈ 0.011 µM) | – | 7 | 25 | > 25 | 4 (≈ 11 µM) | – | 4.1 | 7000 | 1.14 | 570 (≈ 1570 µM) | half-life (in vivo [12]): 2.83 h; Cmax [15]: 7000 ng/mL |
| O=C(O)c1cn(C2CC2)c2nc(N3CCNCC3)c(F)cc2c1=O | 0.06 (≈ 0.181 µM) | 0.5 (≈ 1.5 µM) | – | 8 (≈ 24.1 µM) | 0.06 (≈ 0.181 µM) | 0.25 (≈ 0.752 µM) | 0.25 (≈ 0.752 µM) | 0.25 (≈ 0.752 µM) | 0.06 (≈ 0.181 µM) | 0.03 (≈ 0.0903 µM) | – | – | 3.6 | – | – | 0.4 | 7 | – | – | – | – |
| Cc1c(F)c(N2CC[C@H](N)C2)nc2c1c(=O)c(C(=O)O)cn2C1CC1 | 0.016 (≈ 0.0462 µM) | 0.25 (≈ 0.722 µM) | 0.13 (≈ 0.375 µM) | 0.13 (≈ 0.375 µM) | 0.002 (≈ 0.00577 µM) | 0.004 (≈ 0.0115 µM) | 0.008 (≈ 0.0231 µM) | 0.004 (≈ 0.0115 µM) | 0.004 (≈ 0.0115 µM) | 0.002 (≈ 0.00577 µM) | – | – | – | 19 | 0.25 (≈ 0.722 µM) | 1.8 | – | – | 0.78 | 70 (≈ 202 µM) | LD50 [16]: 56 mg/kg; ED50 (Staphylococcus aureus [11]): 5.5 mg/kg; LD50 [17]: 2500 mg/kg; ED50 (Pseudomonas aeruginosa [18]): 2.8 mg/kg |
